Assay results reported in ChEMBL document CHEMBL2385035 (J Med Chem, 2013).
Calls of active or inactive are those of the source. The calls are words filed in the database; no cut-off is given here.

Legend:
[1] = Cmax in Sprague-Dawley rat portal vein blood at 10 mg/kg, po; type: ADME, organism-based; set-up: dose 10 mg/kg, route oral
Summary of the method: (§1)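 Fed male SD rats given a single oral gavage dose of 10 mg/kg. Maximum parent drug concentration measured in portal vein blood and in systemic blood.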

[2] = Cmax in Sprague-Dawley rat systemic blood at 10 mg/kg, po; type: ADME, organism-based; set-up: dose 10 mg/kg, route oral; summary of the method: as §1
[3] = Apparent permeability in MDCK cells expressing MDR1 at 3 uM after 60 mins by LC-MS/MS analysis; type: ADME, cell-based, Canis lupus familiaris; conditions: dog
[4] = biological target: T1, Ileal sodium/bile acid cotransporter (Homo sapiens, UniProt Q12908); experiment: Inhibition of human ASBT expressed in HEK293 cells assessed as inhibition of [3H]-taurocholate uptake after 90 mins by scintillation counting analysis; type: cell-based
T1 sequence (Q12908 whole entry): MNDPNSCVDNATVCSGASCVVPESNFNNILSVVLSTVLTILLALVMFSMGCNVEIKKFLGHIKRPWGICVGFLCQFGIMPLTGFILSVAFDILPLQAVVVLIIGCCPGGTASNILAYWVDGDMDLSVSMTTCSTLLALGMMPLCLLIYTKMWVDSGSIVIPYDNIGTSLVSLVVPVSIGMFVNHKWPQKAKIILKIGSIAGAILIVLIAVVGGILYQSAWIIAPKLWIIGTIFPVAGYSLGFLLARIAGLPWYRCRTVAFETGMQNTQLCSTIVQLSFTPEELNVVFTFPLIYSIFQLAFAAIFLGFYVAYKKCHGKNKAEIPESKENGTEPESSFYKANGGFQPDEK

Mus musculus [5] = experiment: In vivo inhibition of ASBT in C57BL/6J mouse assessed as increase in fecal bile acid excretion measured for 24 hrs relative to 264W94; type: functional, Feces; set-up: concentration or dose not given beside the values
Mus musculus [6] = experiment: In vivo inhibition of ASBT in C57BL/6J mouse assessed as increase in fecal bile acid excretion measured for 24 hrs; type: functional; conditions: Feces
[7] = Drug recovery in Sprague-Dawley rat feces at 10 mg/kg, po; type: ADME, organism-based; set-up: dose 10 mg/kg, route oral; conditions: read-out: Drug recovery
[8] = Half life in Sprague-Dawley rat intestine at 10 mg/kg, po; type: ADME, organism-based; set-up: dose 10 mg/kg, route oral
[9] = biological target: T2, Ileal sodium/bile acid cotransporter (Rattus norvegicus, UniProt Q62633); experiment: Inhibition of rat ASBT expressed in HEK293 cells assessed as inhibition of [3H]-taurocholate uptake after 90 mins by scintillation counting analysis; type: cell-based
T2 sequence (Q62633 whole entry): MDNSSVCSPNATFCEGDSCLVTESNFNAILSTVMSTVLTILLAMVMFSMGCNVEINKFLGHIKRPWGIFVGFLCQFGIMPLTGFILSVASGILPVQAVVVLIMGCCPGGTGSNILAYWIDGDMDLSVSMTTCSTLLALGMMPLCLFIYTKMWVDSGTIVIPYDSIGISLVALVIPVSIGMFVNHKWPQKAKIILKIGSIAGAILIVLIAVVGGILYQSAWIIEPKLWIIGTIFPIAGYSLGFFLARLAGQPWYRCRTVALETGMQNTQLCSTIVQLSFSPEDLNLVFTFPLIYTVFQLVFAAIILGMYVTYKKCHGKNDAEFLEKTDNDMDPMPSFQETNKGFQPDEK

[10] = biological target: T3, Ileal sodium/bile acid cotransporter (Mus musculus, UniProt P70172); experiment: Inhibition of mouse ASBT expressed in HEK293 cells assessed as inhibition of [3H]-taurocholate uptake after 90 mins by scintillation counting analysis; type: cell-based
T3 sequence (P70172 whole entry): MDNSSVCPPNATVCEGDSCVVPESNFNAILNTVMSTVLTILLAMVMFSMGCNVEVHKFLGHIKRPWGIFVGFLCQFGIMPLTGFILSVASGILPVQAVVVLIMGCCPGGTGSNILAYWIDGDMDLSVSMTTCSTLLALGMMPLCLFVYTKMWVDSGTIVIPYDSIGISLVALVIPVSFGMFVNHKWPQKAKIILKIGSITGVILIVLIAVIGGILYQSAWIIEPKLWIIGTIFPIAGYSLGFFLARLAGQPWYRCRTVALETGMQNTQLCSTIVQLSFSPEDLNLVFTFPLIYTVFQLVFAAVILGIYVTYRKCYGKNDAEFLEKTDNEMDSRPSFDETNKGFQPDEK

[11] = Thermal stability of the compound; type: physicochemical
[12] = Aqueous solubility of the compound; type: physicochemical; conditions: buffer
Rattus norvegicus [13] = experiment: Antidiabetic activity in Zucker diabetic fatty rat assessed as increase in total GLP-1 level at 0.05 to 10 mg/kg, po bid for 2 weeks measured on day 14 relative to vehicle-treated control; type: functional, organism-based
Summary of the method: (§2)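 Male ZDF rats, 8 weeks old, dosed orally twice daily for 14 days in two separate studies. Day-14 tail-vein blood sampled for HbA1c and for plasma glucose (nonfasted), insulin and total GLP-1. Compared with vehicle-treated animals, significance at p < 0.05.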

Rattus norvegicus [14] = experiment: Antidiabetic activity in Zucker diabetic fatty rat assessed as increase in plasma insulin level at 0.05 to 10 mg/kg, po bid for 2 weeks measured on day 14 relative to vehicle-treated control; type: functional, organism-based; summary of the method: as §2
Rattus norvegicus [15] = experiment: Antidiabetic activity in Zucker diabetic fatty rat assessed as reduction in non-fasted plasma glucose level at 0.05 to 10 mg/kg, po bid for 2 weeks measured on day 14 relative to vehicle-treated control; type: functional; set-up: scale not given: the % may be the effect or the level left; conditions: dose mg/kg 0.05-10; summary of the method: as §2
Rattus norvegicus [16] = experiment: Antidiabetic activity in Zucker diabetic fatty rat assessed as reduction in blood HbA1c level at 0.05 to 10 mg/kg, po bid for 2 weeks measured on day 14 relative to vehicle-treated control; type: functional; set-up: scale not given: the % may be the effect or the level left; conditions: dose mg/kg 0.05-10; summary of the method: as §2
Rattus norvegicus [17] = experiment: Antidiabetic activity in Zucker diabetic fatty rat assessed as increase in fecal bile acid excretion at 0.05 to 10 mg/kg, po bid for 2 weeks measured for 24 hrs post last dose relative to vehicle-treated control; type: functional, Feces; conditions: dose mg/kg 0.05-10

Compound	Cmax [1] [ng/mL]	Cmax [2] [ng/mL]	Papp at 1 h, 3 µM [3] [×10⁻⁶ cm/s]	IC50 [4] [nM]	further results
CCCC[C@]1(CC)CS(=O)(=O)c2cc(OCCP(=O)(O)O)c(OC)cc2[C@@H](c2ccccc2)N1	82	16	0.8	44	–
CCCC[C@]1(CC)CS(=O)(=O)c2cc(CN[C@@H](CO)C(=O)O)c(OC)cc2[C@@H](c2ccccc2)N1	12	24	0.5	–	Efficacy (Mus musculus [5]): 47%; ED50 (Mus musculus [6]): 0.012 mg/kg; dose excreted [7]: 63%; half-life [8]: 8 h
CCCC[C@]1(CC)CS(=O)(=O)c2cc(CN(C)CCC(=O)O)c(OC)cc2[C@@H](c2ccccc2)N1	–	–	–	367	–
CCCC[C@]1(CC)CS(=O)(=O)c2cc(CN(CCS(=O)(=O)O)CCS(=O)(=O)O)c(OC)cc2[C@@H](c2ccccc2)N1	–	–	0.8	–	–
CCCC[C@]1(CC)CS(=O)(=O)c2cc(CCC(=O)NC(CC(=O)O)CC(=O)O)c(OC)cc2[C@@H](c2ccccc2)N1	–	–	–	> 3000	–
CCCC[C@]1(CC)CS(=O)(=O)c2cc(CCC(=O)O)c(OC)cc2[C@@H](c2ccccc2)N1	–	–	38.3	–	–
CCCC[C@]1(CC)CS(=O)(=O)c2cc(CCP(=O)(O)O)c(OC)cc2[C@@H](c2ccccc2)N1	–	–	1.2	–	–
CCCC[C@]1(CC)CS(=O)(=O)c2cc(OCC(=O)O)c(OC)cc2[C@@H](c2ccccc2)N1	1460	26	1	34	–
CCCC[C@]1(CC)CS(=O)(=O)c2cc(CCCS(=O)(=O)O)c(OC)cc2[C@@H](c2ccccc2)N1	–	–	0.7	–	–
CCCC[C@]1(CC)CS(=O)(=O)c2cc(CNC(=O)CNC(CC(=O)O)CC(=O)O)c(OC)cc2[C@@H](c2ccccc2)N1	–	–	–	> 3000	–
CCCC[C@]1(CC)CS(=O)(=O)c2cc(CN[C@@H](CC(=O)O)C(=O)O)c(OC)cc2[C@@H](c2ccccc2)N1	93	1	0.6	–	–
CCCC[C@]1(CC)CS(=O)(=O)c2cc(CNCCS(=O)(=O)O)c(OC)cc2[C@@H](c2ccccc2)N1	7	–	1	–	Efficacy (Mus musculus [5]): 73%; ED50 (Mus musculus [6]): 2.7 mg/kg; dose excreted [7]: 100%; half-life [8]: > 12 h; IC50 [9]: 2.3 nM; IC50 [10]: 0.9 nM
CCCC[C@]1(CC)CS(=O)(=O)c2cc(CNC(=O)C(=O)O)c(OC)cc2[C@@H](c2ccccc2)N1	87	–	–	–	–
CCCC[C@]1(CC)CS(=O)(=O)c2cc(CN(CC(=O)O)CC(=O)O)c(OC)cc2[C@@H](c2ccccc2)N1	56	43	0.4	245	–
CCCC[C@]1(CC)CS(=O)(=O)c2cc(CN(CP(=O)(O)O)CP(=O)(O)O)c(OC)cc2[C@@H](c2ccccc2)N1	–	–	–	> 3000	–
CCCC[C@]1(CC)CS(=O)(=O)c2cc(CNC(=O)CP(=O)(O)O)c(OC)cc2[C@@H](c2ccccc2)N1	–	–	0.3	–	–
CCCC[C@]1(CC)CS(=O)(=O)c2cc(CCCP(=O)(O)O)c(OC)cc2[C@@H](c2ccccc2)N1	–	–	0.7	–	–
CCCC[C@]1(CC)CS(=O)(=O)c2cc(CCC(=O)NCC(=O)O)c(OC)cc2[C@@H](c2ccccc2)N1	–	–	1.2	–	–

Compound	Cmax [1] [ng/mL]	Cmax [2] [ng/mL]	Papp at 1 h, 3 µM [3] [×10⁻⁶ cm/s]	IC50 [4] [nM]	further results
CCCC[C@]1(CC)CS(=O)(=O)c2cc(CNC(=O)CS(=O)(=O)O)c(OC)cc2[C@@H](c2ccccc2)N1	122	26	1.9	–	–
CCCC[C@]1(CC)CS(=O)(=O)c2cc(OCCCP(=O)(O)O)c(OC)cc2[C@@H](c2ccccc2)N1	260	7	1	133	–
CCCC[C@]1(CC)CS(=O)(=O)c2cc(CN3CCC[C@H]3C(=O)O)c(OC)cc2[C@@H](c2ccccc2)N1	–	–	–	> 3000	–
CCCC[C@]1(CC)CS(=O)(=O)c2cc(C(=O)NCC(C)(C)C(=O)O)c(OC)cc2[C@@H](c2ccccc2)N1	–	–	4.3	–	–
CCCC[C@]1(CC)CS(=O)(=O)c2cc(C(=O)NCCS(=O)(=O)O)c(OC)cc2[C@@H](c2ccccc2)N1	132	38	0.4	–	–
CCCC[C@]1(CC)CS(=O)(=O)c2cc(OCP(=O)(O)O)c(OC)cc2[C@@H](c2ccccc2)N1	–	–	–	900	–
CCCC[C@]1(CC)CS(=O)(=O)c2cc(C(CC(=O)O)CC(=O)O)c(OC)cc2[C@@H](c2ccccc2)N1	333	19	0.5	> 3000	–
CCCC[C@]1(CC)CS(=O)(=O)c2cc(OCCCC(=O)O)c(OC)cc2[C@@H](c2ccccc2)N1	–	–	30.3	13	–
CCCC[C@]1(CC)CS(=O)(=O)c2cc(CS(=O)(=O)O)c(OC)cc2[C@@H](c2ccccc2)N1	170	3	0.9	–	–
CCCC[C@]1(CC)CS(=O)(=O)c2cc(C(=O)NCS(=O)(=O)O)c(OC)cc2[C@@H](c2ccccc2)N1	92	4	0.7	–	–
CCCC[C@]1(CC)CS(=O)(=O)c2cc(CCCC(=O)O)c(OC)cc2[C@@H](c2ccccc2)N1	–	–	34.2	–	–
CCCC[C@]1(CC)CS(=O)(=O)c2cc(CCC(=O)NCS(=O)(=O)O)c(OC)cc2[C@@H](c2ccccc2)N1	–	–	0.7	–	–
CCCC[C@]1(CC)CS(=O)(=O)c2cc(CNCP(=O)(O)O)c(OC)cc2[C@@H](c2ccccc2)N1	–	–	–	> 3000	–
CCCC[C@]1(CC)CS(=O)(=O)c2cc(OCCS(=O)(=O)O)c(OC)cc2[C@@H](c2ccccc2)N1	220	7	1.2	4	–
CCCC[C@]1(CC)CS(=O)(=O)c2cc(CN[C@H](CC(=O)O)C(=O)O)c(OC)cc2[C@@H](c2ccccc2)N1	11	1	0.7	–	Efficacy (Mus musculus [5]): 70%; ED50 (Mus musculus [6]): > 1 mg/kg; dose excreted [7]: 100%
CCCC[C@]1(CC)CS(=O)(=O)c2cc(CN(C)CC(=O)O)c(OC)cc2[C@@H](c2ccccc2)N1	224	1	1	–	–
CCCC[C@]1(CC)CS(=O)(=O)c2cc(CNCC(=O)O)c(OC)cc2[C@@H](c2ccccc2)N1	27	1	2.7	4	Stability [11]: Unstable; solubility [12]: ≥ 200 µg/mL; Activity (Rattus norvegicus [13]): Active; Activity (Rattus norvegicus [14]): Active; Activity (Rattus norvegicus [15]): >50%; Activity (Rattus norvegicus [16]): 1.3%; fold change (FC) (Rattus norvegicus [17]): 7; Efficacy (Mus musculus [5]): 98%; ED50 (Mus musculus [6]): 0.017 mg/kg; dose excreted [7]: 92%; half-life [8]: > 12 h; IC50 [9]: 0.2 nM; IC50 [10]: 0.3 nM
CCCC[C@]1(CC)CS(=O)(=O)c2cc(OCCCS(=O)(=O)O)c(OC)cc2[C@@H](c2ccccc2)N1	289	1	0.8	50	–
